Measurements: ChEMBL document CHEMBL1155944 (J Med Chem, 2008)

Assays:
[1] = target: Gamma-aminobutyric acid receptor subunit alpha-6 (Rattus norvegicus, UniProt P18508+P30191+P63079); assay: Agonist activity at rat recombinant GABAA alpha-6-beta-3-gamma-2 receptor expressed in HEK293 cells assessed as normalization of GABA-induced current by whole cell patch-clamp technique; format: functional, cell-based
Summary of the method: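 HEK293 cells transiently transfected by calcium phosphate with rat α6 (2 μg), β3 (0.4 μg) and γ2S (0.3 μg) cDNAs plus 1 μg EGFP vector per plate. Whole-cell patch clamp was done 2 days later on EGFP-positive cells in HEPES saline at pH 7.35. Compound was applied alone by fast perfusion at 1, 10, 100 and 1000 μM.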

[2] = target: T1, GABA A receptor alpha-2/beta-2/gamma-2 (Rattus norvegicus) (UniProt P18508+P23576+P63138); assay: Intrinsic activity at recombinant rat GABAA alpha-2-beta-3-gamma-2 receptor expressed in HEK293 cells assessed as induction of current at 1 mM by whole-cell patch-clamp technique relative to GABA; format: cell-based
Summary of the method: (§1)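 Rat αiβ3γ2S receptors transiently expressed in HEK293 cells, with EGFP marking transfected cells, recorded 2 days after transfection. Whole-cell patch clamp in HEPES saline, pH 7.35. Drug applied alone at 1, 10, 100 and 1000 μM. […] Data from at least four cells.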

[3] = target: Gamma-aminobutyric acid receptor subunit alpha-3 (Rattus norvegicus, UniProt P18508+P20236+P63079); assay: Agonist activity at rat recombinant GABAA alpha-3-beta-3-gamma-2 receptor expressed in HEK293 cells assessed as normalization of GABA-induced current by whole cell patch-clamp technique; format: functional, cell-based
Summary of the method: (§2)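 HEK293 cells transiently co-transfected (calcium phosphate) with rat αi, β3 and γ2S cDNAs plus EGFP marker; recorded 2 days later by whole-cell patch clamp in HEPES saline pH 7.35.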

[4] = target: Gamma-aminobutyric acid receptor subunit alpha-3 (Rattus norvegicus) (UniProt P20236); assay: Intrinsic activity at recombinant rat GABAA alpha-3-beta-3-gamma-2 receptor expressed in HEK293 cells assessed as induction of current at 1 mM by whole-cell patch-clamp technique relative to GABA; format: cell-based; summary of the method: as §1
[5] = target: Gamma-aminobutyric acid receptor subunit alpha-6 (Rattus norvegicus) (UniProt P30191); assay: Displacement of [3H]Muscimol from GABAAalpha6 receptor in Sprague-Dawley rat brain cerebellum membrane at 100 uM; format: tissue-based
Summary of the method: (§3)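 Well-washed membranes from adult male Sprague-Dawley rat cortex or cerebellum (50–200 μg protein). Incubated 60 min on ice in 50 mM Tris/citrate, pH 7.3, with 6 nM [3H]muscimol and test compound. […] Filtered and counted by scintillation. IC50 and pseudo-Hill coefficient obtained by nonlinear regression.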

[6] = target: Gamma-aminobutyric acid receptor subunit alpha-6 (Rattus norvegicus) (UniProt P30191); assay: Intrinsic activity at recombinant rat GABAA alpha-6-beta-3-gamma-2 receptor expressed in HEK293 cells assessed as induction of current at 1 mM by whole-cell patch-clamp technique relative to GABA; format: cell-based; summary of the method: as §1
Rattus norvegicus [7] = species: Rattus norvegicus; assay: (§4) Displacement of [3H]Muscimol from GABAA alpha-1-alpha-5 receptor in Sprague-Dawley rat brain cortex membrane; summary of the method: as §3
[8] = as §4; summary of the method: as §3
[9] = target: Gamma-aminobutyric acid receptor subunit alpha-4 (Rattus norvegicus, UniProt P18508+P28471+P63079); assay: Agonist activity at rat recombinant GABAA alpha-4-beta-3-gamma-2 receptor expressed in HEK293 cells assessed as normalization of GABA-induced current by whole cell patch-clamp technique; format: functional, cell-based; summary of the method: as §2
[10] = target: Gamma-aminobutyric acid receptor subunit alpha-6 (Rattus norvegicus) (UniProt P30191); assay: (§5) Displacement of [3H]Muscimol from GABAAalpha6 receptor in Sprague-Dawley rat brain cerebellum membrane; format: tissue-based; summary of the method: as §3
[11] = target: Gamma-aminobutyric acid receptor subunit alpha-6 (Rattus norvegicus, UniProt P30191); assay: as §5; format: tissue-based; summary of the method: as §3
[12] = target: GABA-A receptor; alpha-1/beta-2/gamma-2 (Rattus norvegicus) (UniProt P18508+P62813+P63138); assay: Intrinsic activity at recombinant rat GABAA alpha-1-beta-3-gamma-2 receptor expressed in HEK293 cells assessed as induction of current at 1 mM by whole-cell patch-clamp technique relative to GABA; format: cell-based; summary of the method: as §1
[13] = target: Gamma-aminobutyric acid receptor subunit alpha-6 (Rattus norvegicus) (UniProt P30191); assay: Displacement of [3H]Muscimol from GABAAalpha6 receptor in Sprague-Dawley rat brain cerebellum membrane at 1 mM; format: tissue-based; summary of the method: as §3
Rattus norvegicus [14] = species: Rattus norvegicus; assay: Displacement of [3H]Muscimol from GABAA alpha-1-alpha-5 receptor in Sprague-Dawley rat brain cortex membrane at 100 uM; summary of the method: as §3
[15] = target: GABA A receptor alpha-5/beta-3/gamma-2 (Rattus norvegicus) (UniProt P18508+P19969+P63079); assay: Intrinsic activity at recombinant rat GABAA alpha-5-beta-3-gamma-2 receptor expressed in HEK293 cells assessed as induction of current at 1 mM by whole-cell patch-clamp technique relative to GABA; format: cell-based; summary of the method: as §1
Rattus norvegicus [16] = species: Rattus norvegicus; assay: Displacement of [3H]Muscimol from GABAA alpha-1-alpha-5 receptor in Sprague-Dawley rat brain cortex membrane at 1 mM; summary of the method: as §3
[17] = target: GABA A receptor alpha-5/beta-3/gamma-2 (Rattus norvegicus, UniProt P18508+P19969+P63079); assay: Agonist activity at rat recombinant GABAA alpha-5-beta-3-gamma-2 receptor expressed in HEK293 cells assessed as normalization of GABA-induced current by whole cell patch-clamp technique; format: functional, cell-based; summary of the method: as §2
[18] = target: Gamma-aminobutyric acid receptor subunit alpha-4 (Rattus norvegicus) (UniProt P28471); assay: Intrinsic activity at recombinant rat GABAA alpha-4-beta-3-gamma-2 receptor expressed in HEK293 cells assessed as induction of current at 1 mM by whole-cell patch-clamp technique relative to GABA; format: cell-based; summary of the method: as §1
[19] = Agonist activity at rat GABAA alpha-1S68C-beta-2 receptor mutant expressed in Xenopus laevis oocytes at -60 mV at 30 mM by Two-Electrode voltage clamp method; format: functional, Oocyte
Summary of the method: (§6)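 Rat α1β2 receptors (wt or cysteine mutant) expressed in Xenopus oocytes. Two-electrode voltage clamp at −60 mV, room temperature, Ca2+-free frog Ringer, pH 7.5. Increasing test concentrations applied alone. Currents normalized to the maximal GABA-induced current. Some dose-response curves had only two trials.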

[20] = target: T1, GABA A receptor alpha-2/beta-2/gamma-2 (Rattus norvegicus); assay: Antagonist activity at recombinant rat GABAA alpha-2-beta-3-gamma-2 receptor expressed in HEK293 cells assessed as inhibition of GABA-induced current at 1 uM by whole-cell patch-clamp technique; format: functional, cell-based; design: scale not given: the % may be the effect or the level left
Summary of the method: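 HEK293 cells transiently transfected by calcium phosphate with rat αi, β3, γ2S and EGFP cDNAs, recorded 2 days later. Whole-cell patch clamp in HEPES saline, pH 7.35. […] Response expressed relative to the GABA-alone current. Data from at least four cells.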

[21] = target: Gamma-aminobutyric acid receptor subunit alpha-1 (Rattus norvegicus) (UniProt P62813); assay: Agonist activity at rat wild type GABAA alpha-1-beta-2 receptor expressed in Xenopus laevis oocytes at -60 mV at 30 mM by Two-Electrode voltage clamp method; format: functional, cell-based; conditions: Oocyte; summary of the method: as §6
[22] = Agonist activity at rat GABAA alpha-1F64C-beta-2 receptor mutant expressed in Xenopus laevis oocytes at -60 mV by Two-Electrode voltage clamp method; format: functional, cell-based; conditions: Oocyte
[23] = Agonist activity at rat GABAA alpha-1F64C-beta-2 receptor mutant expressed in Xenopus laevis oocytes at -60 mV at 30 mM by Two-Electrode voltage clamp method; format: functional, Oocyte; summary of the method: as §6
[24] = Agonist activity at rat GABAA alpha-1S68C-beta-2 receptor mutant expressed in Xenopus laevis oocytes assessed as reduction of GABA-induced current at -60 mV at 10 mM by Two-Electrode voltage clamp method in presence of 450 uM 2-sulfonatoethyl methanethiosulfonate; format: functional, Oocyte; design: scale not given: the % may be the effect or the level left
[25] = Agonist activity at rat GABAA alpha-1S68C-beta-2 receptor mutant expressed in Xenopus laevis oocytes as inhibition of GABA-induced current at -60 mV by Two-Electrode voltage clamp method in presence of picrotoxinin; format: functional, cell-based; conditions: Oocyte
[26] = target: Gamma-aminobutyric acid receptor subunit alpha-1 (Rattus norvegicus) (UniProt P62813); assay: Agonist activity at rat wild type GABAA alpha-1-beta-2 receptor expressed in Xenopus laevis oocytes assessed as inhibition of drug-induced current at -60 mV at 10 mM in presence of 100 uM picrotoxinin by Two-Electrode voltage clamp method; format: functional, cell-based; design: scale not given: the % may be the effect or the level left; conditions: Oocyte
Summary of the method: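 Oocytes expressing rat α1β2, two-electrode voltage clamp at −60 mV. Several 10 mM test pulses applied, then washout. 100 μM picrotoxinin applied, immediately followed by co-application of 10 mM drug plus 100 μM picrotoxinin, and the current recorded.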

[27] = Agonist activity at rat GABAA alpha-1F64C-beta-2 receptor mutant expressed in Xenopus laevis oocytes assessed as inhibition of GABA-induced current at -60 mV by Two-Electrode voltage clamp method in presence of picrotoxinin; format: functional, cell-based; conditions: Oocyte
[28] = Agonist activity at rat GABAA alpha-1S68C-beta-2 receptor mutant expressed in Xenopus laevis oocytes at -60 mV by Two-Electrode voltage clamp method; format: functional, cell-based; conditions: Oocyte
[29] = Agonist activity at rat GABAA alpha-1F64C-beta-2 receptor mutant expressed in Xenopus laevis oocytes assessed as reduction of GABA-induced current at -60 mV at 10 mM by Two-Electrode voltage clamp method in presence of 10 uM 2-sulfonatoethyl methanethiosulfonate; format: functional, Oocyte; design: scale not given: the % may be the effect or the level left
[30] = Agonist activity at rat GABAA alpha-1F64C-beta-2 receptor mutant expressed in Xenopus laevis oocytes assessed as inhibition of GABA-induced current at -60 mV at 1 mM by Two-Electrode voltage clamp method; format: functional, Oocyte; design: scale not given: the % may be the effect or the level left
Summary of the method: (§7)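 Xenopus oocytes injected with rat α1 (wt or cysteine mutant) plus β2 mRNA, kept 2–10 days at 17 °C. Two-electrode voltage clamp at −60 mV, room temperature, Ca2+-free frog Ringer, pH 7.5.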

[31] = target: Gamma-aminobutyric acid receptor subunit alpha-1 (Rattus norvegicus) (UniProt P62813); assay: Agonist activity at rat wild type GABAA alpha-1-beta-2 receptor expressed in Xenopus laevis oocytes as inhibition of GABA-induced current at -60 mV at 1 mM by Two-Electrode voltage clamp method; format: functional, cell-based; design: scale not given: the % may be the effect or the level left; conditions: Oocyte; summary of the method: as §7
[32] = Agonist activity at rat GABAA alpha-1R66C-beta-2 receptor mutant expressed in Xenopus laevis oocytes assessed as reduction of GABA-induced current at -60 mV at 30 mM by Two-Electrode voltage clamp method in presence of 5.5 mM GABA; format: functional, Oocyte; design: scale not given: the % may be the effect or the level left
Summary of the method: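 α1R66Cβ2 oocytes, two-electrode voltage clamp at −60 mV. […] Then 10 mM MTSES (12 s) and 10 mM DTT (20 s) were applied. Reaction rate fitted monoexponentially against cumulative application time.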

[33] = target: T2, Gamma-aminobutyric acid receptor subunit alpha-1 (Rattus norvegicus, UniProt P62813+P63138); assay: Agonist activity at rat wild type GABAA alpha-1-beta-2 receptor expressed in Xenopus laevis oocytes at -60 mV by Two-Electrode voltage clamp method; format: functional, cell-based, Oocyte
[34] = Agonist activity at rat GABAA alpha-1R66C-beta-2 receptor mutant expressed in Xenopus laevis oocytes assessed as inhibition of GABA-induced current at -60 mV at 10 mM in presence of 2 mM 2-sulfonatoethyl methanethiosulfonate by Two-Electrode voltage clamp method; format: functional, Oocyte; design: scale not given: the % may be the effect or the level left
[35] = target: T2, Gamma-aminobutyric acid receptor subunit alpha-1; assay: Agonist activity at rat wild type GABAA alpha-1-beta-2 receptor expressed in Xenopus laevis oocytes as inhibition of GABA-induced current at -60 mV by Two-Electrode voltage clamp method in presence of picrotoxinin; format: functional, cell-based, Oocyte
[36] = Agonist activity at rat GABAA alpha-1S68C-beta-2 receptor mutant expressed in Xenopus laevis oocytes as inhibition of GABA-induced current at -60 mV at 1 mM by Two-Electrode voltage clamp method; format: functional, Oocyte; design: scale not given: the % may be the effect or the level left; summary of the method: as §7

Gamma-aminobutyric acid receptor subunit alpha-3 (Rattus norvegicus), sequence (P20236 whole entry): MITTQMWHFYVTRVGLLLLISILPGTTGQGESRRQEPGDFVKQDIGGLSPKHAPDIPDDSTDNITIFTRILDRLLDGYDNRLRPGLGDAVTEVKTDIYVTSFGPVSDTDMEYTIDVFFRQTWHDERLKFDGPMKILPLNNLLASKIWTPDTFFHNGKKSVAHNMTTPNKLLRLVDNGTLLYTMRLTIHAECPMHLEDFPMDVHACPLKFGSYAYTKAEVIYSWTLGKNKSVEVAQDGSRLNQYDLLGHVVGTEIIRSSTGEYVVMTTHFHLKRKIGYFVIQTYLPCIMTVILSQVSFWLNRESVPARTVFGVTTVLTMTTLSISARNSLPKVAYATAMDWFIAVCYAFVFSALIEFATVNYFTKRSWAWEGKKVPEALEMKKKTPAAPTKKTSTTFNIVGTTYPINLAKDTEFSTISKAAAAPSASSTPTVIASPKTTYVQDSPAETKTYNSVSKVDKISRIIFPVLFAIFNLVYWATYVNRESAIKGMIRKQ
Gamma-aminobutyric acid receptor subunit alpha-6 (Rattus norvegicus), sequence (P30191 whole entry): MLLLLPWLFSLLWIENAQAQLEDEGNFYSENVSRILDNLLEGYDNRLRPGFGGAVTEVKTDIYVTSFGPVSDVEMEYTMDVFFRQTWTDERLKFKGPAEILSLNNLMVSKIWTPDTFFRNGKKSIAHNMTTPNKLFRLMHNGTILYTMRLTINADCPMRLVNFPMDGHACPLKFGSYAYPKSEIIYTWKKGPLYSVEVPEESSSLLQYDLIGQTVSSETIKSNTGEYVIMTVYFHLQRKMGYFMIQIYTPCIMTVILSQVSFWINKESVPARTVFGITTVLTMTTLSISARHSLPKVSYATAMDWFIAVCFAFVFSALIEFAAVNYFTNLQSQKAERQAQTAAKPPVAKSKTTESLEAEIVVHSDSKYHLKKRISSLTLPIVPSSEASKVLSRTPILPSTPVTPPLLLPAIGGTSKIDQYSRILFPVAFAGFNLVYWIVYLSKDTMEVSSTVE
Gamma-aminobutyric acid receptor subunit alpha-6 (Rattus norvegicus, UniProt P30191), sequence (P30191 whole entry): as above
Gamma-aminobutyric acid receptor subunit alpha-1 (Rattus norvegicus), sequence (P62813 whole entry): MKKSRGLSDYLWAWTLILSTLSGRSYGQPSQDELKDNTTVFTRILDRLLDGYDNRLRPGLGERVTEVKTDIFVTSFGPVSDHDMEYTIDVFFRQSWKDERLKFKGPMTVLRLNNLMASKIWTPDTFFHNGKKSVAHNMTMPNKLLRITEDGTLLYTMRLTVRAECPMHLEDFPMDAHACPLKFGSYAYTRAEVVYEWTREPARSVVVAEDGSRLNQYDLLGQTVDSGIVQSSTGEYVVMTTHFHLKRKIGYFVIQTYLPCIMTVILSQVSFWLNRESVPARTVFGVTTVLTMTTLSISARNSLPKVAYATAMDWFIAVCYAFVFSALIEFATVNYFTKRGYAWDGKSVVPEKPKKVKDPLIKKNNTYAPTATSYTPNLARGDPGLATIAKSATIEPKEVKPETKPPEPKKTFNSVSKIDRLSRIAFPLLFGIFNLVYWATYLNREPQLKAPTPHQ
Gamma-aminobutyric acid receptor subunit alpha-4 (Rattus norvegicus), sequence (P28471 whole entry): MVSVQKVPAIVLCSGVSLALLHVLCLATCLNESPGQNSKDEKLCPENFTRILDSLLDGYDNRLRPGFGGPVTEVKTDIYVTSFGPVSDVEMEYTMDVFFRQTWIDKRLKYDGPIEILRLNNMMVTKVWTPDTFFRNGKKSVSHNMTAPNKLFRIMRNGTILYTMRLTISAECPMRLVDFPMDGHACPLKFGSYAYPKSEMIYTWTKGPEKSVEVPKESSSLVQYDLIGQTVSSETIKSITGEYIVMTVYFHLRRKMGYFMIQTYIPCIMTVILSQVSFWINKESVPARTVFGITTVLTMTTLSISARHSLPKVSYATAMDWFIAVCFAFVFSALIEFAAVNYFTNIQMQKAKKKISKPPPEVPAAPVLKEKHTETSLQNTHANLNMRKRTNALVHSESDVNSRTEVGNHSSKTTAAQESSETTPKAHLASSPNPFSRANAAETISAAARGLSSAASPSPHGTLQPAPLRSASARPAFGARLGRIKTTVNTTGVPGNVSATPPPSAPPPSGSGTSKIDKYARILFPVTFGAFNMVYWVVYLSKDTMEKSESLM
T2 sequence (P62813 whole entry, one chain of several): as the sequence (P62813 whole entry) above
Gamma-aminobutyric acid receptor subunit alpha-3, sequence (P20236 whole entry, one chain of several): as the sequence (P20236 whole entry) above
Gamma-aminobutyric acid receptor subunit alpha-6 (Rattus norvegicus, UniProt P18508+P30191+P63079), sequence (P30191 whole entry, the tested form may be a part, one chain of several): as the sequence (P30191 whole entry) above
Gamma-aminobutyric acid receptor subunit alpha-4, sequence (P28471 whole entry, one chain of several): as the sequence (P28471 whole entry) above
GABA A receptor alpha-5/beta-3/gamma-2, sequence (P18508 whole entry): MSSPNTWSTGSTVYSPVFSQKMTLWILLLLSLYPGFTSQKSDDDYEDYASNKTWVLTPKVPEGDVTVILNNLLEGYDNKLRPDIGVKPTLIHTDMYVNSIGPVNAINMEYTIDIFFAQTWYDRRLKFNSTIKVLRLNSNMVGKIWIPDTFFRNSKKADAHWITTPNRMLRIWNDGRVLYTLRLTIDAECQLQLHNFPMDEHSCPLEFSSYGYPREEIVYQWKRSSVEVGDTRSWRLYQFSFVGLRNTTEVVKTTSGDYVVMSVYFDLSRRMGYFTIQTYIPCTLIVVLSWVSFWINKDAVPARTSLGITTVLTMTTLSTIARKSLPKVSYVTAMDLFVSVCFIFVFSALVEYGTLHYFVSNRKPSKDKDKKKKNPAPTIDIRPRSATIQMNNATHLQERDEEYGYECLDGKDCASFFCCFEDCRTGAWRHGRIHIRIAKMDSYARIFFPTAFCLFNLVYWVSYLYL
GABA A receptor alpha-5/beta-3/gamma-2, sequence (P19969 whole entry): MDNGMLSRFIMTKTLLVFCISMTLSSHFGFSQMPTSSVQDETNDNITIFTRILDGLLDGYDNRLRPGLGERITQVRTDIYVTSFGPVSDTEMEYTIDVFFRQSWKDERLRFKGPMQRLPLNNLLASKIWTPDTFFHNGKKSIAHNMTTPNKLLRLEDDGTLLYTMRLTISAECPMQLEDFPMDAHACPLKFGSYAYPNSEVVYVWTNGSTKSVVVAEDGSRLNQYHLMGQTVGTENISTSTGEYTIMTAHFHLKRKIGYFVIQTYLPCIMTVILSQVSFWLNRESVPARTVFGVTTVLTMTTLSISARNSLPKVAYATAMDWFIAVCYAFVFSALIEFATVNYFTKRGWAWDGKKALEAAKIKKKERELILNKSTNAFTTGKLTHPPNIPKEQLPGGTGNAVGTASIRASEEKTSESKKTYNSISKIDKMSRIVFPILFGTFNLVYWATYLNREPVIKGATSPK
GABA A receptor alpha-5/beta-3/gamma-2, sequence (P63079 whole entry): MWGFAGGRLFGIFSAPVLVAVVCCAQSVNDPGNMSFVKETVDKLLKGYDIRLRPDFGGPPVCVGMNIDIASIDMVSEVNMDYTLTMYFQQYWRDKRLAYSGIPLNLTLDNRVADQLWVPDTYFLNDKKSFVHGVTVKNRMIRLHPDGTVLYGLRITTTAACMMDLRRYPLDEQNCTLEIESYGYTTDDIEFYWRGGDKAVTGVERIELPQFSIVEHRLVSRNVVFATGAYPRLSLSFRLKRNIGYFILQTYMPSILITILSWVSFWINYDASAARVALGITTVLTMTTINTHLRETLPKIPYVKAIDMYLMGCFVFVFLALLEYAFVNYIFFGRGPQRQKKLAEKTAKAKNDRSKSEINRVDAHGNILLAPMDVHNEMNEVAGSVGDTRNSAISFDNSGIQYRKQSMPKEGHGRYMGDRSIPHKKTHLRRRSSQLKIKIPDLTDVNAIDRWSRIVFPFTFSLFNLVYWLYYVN

Row | SMILES | Activity [2] | Activity [4] | inhibition [5] [%] | Activity [6] | logIC50 (Rattus norvegicus [7]) | IC50 [8] [µM] | logIC50 [10] | IC50 [11] [µM] | Activity [12] | inhibition [13] [%] | inhibition (Rattus norvegicus [14]) [%] | Activity [15] | inhibition (Rattus norvegicus [16]) [%] | Activity [18] | other results
1 | NCc1nnc(O)o1 | 0.88 | 0.59 | 97 | 1.03 | 0.139 | 1.4 | 0.048 | 1.1 | 0.93 | 102 | 99 | 0.95 | 104 | 0.97 | EC50 [1]: 30 µM; EC50 [3]: 2300 µM; EC50 [9]: 128 µM; EC50 [17]: 137 µM
2 | Cc1nnc(C2CCNCC2)o1 | < 10% | < 10% | 56 | 29% | 2.04 | 109 | 1.88 | 76 | < 10% | 91 | 48 | < 10% | 87 | < 10% | 
3 | Cl.Sc1nnc(C2CCNCC2)o1 | 23% | 13% | 64 |  | 1.67 |  | 1.82 | 66 |  | 91 | 68 | 48% | 94 |  | Activity [19]: 17%; Activity [20]: 39%; Activity [21]: 20%; EC50 [22]: 5500 µM; Activity [23]: 60%; Activity [24]: 40%; IC50 [25]: 46 µM; Activity [26]: 80%; IC50 [27]: 56 µM; EC50 [28]: 10000 µM; Activity [29]: 47%; Activity [30]: 9%; Activity [31]: 6.8%; Activity [32]: 68%; EC50 [33]: 9500 µM; Activity [34]: 77%; IC50 [35]: 59 µM; Activity [36]: 3%
